Data on one compound can be found in ChEMBL document CHEMBL1145585, “Discovery of novel 4-amino-6-arylaminopyrimidine-5-carbaldehyde oximes as dual inhibitors of EGFR and ErbB-2 protein tyrosine kinases” (Bioorg Med Chem Lett, 2008).

What all share (assay type): ADME, organism-based
Data set [1] can be described thus: Tmax in Sprague-Dawley rat at 10 mg/kg, po. Set-up: dose 10 mg/kg, route oral. The note with it: in vivo. An outline of the steps: (§1)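 Sprague–Dawley rats were dosed 2 mg/kg iv in 10% solutol in D5W and 10 mg/kg po in 0.5% hydroxypropyl methylcellulose. Plasma levels were followed to derive the pharmacokinetic parameters.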
Data set [2] in a line: Clearance in Sprague-Dawley rat at 2 mg/kg, iv and 10 mg/kg, po. The note with it: in vivo. Summed up: as §1
Data set [3] is described as follows: Volume of distribution at steady state in Sprague-Dawley rat at 2 mg/kg, iv and 10 mg/kg, po. The note with it: in vivo, read-out: Vdss. Summed up: as §1
Data set [4] is described as follows: Half life in Sprague-Dawley rat at 10 mg/kg, po. On the set-up: dose 10 mg/kg, route oral. The note with it: in vivo. Summed up: as §1
Data set [5] is described as follows: Bioavailability in Sprague-Dawley rat at 2 mg/kg, iv and 10 mg/kg, po. The note with it: in vivo. An outline of the steps:
as §1

A short description of data set [6]: AUC in Sprague-Dawley rat at 10 mg/kg, po. The note with it: plasma. Set-up: dose 10 mg/kg, route oral. An outline of the steps:
as §1

Data set [7] can be described thus: Cmax in Sprague-Dawley rat at 10 mg/kg, po. Set-up: dose 10 mg/kg, route oral. The note with it: in vivo. An outline of the steps: as §1

As a reminder, the Tmax is the time from dosing to the highest level. One may read the half-life as the time needed for the level to fall by half in the phase considered. Lower therefore signals rapid decline. Usually bioavailability stands for dose-corrected exposure relative to a reference, in per cent. A low value points to poor availability. In general, AUC refers to the area under the concentration-time curve, a measure of exposure. In general, Cmax refers to the maximum level reached in the sampled fluid or tissue. Turning to `CO/N=C/c1c(N)ncnc1Nc1ccc(OCc2ccccc2)c(Cl)c1`, the Tmax in data set [1] was 0.63 h. In data set [2], this compound yielded a clearance of 3.56 mL/min/kg. For the same compound, in data set [3], the Vd was found to be 0.17 L/kg. The compound further showed a half-life in data set [4] of 8.4 h. The same compound returned a bioavailability in data set [5] of 15%. Also, the area under the curve (AUC) in data set [6] was 19.3 µM·h. In data set [7], this compound came in with a maximum concentration (Cmax) of 5.7 µM.
